Assay results as given in ChEMBL document CHEMBL5108018, “Discovery of MDM2-p53 and MDM4-p53 protein-protein interactions small molecule dual inhibitors” (Eur J Med Chem, 2022).
Each block holds one molecule with its values, some of them ahead of it. Active and inactive are the calls of the source. No cut-off for these calls is given here.

Experiments:
[1] = test system: HCT-116; experiment: Antiproliferative activity against human HCT-116 cells harboring wild type p53 overexpressing MDM2 assessed as inhibition of cell growth incubated for 48 hrs by MTS assay; type: functional, cell-based; conditions: HCT-116, 48 h
Procedure, shortened: (§1)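 MTS viability: cells seeded 1×10^4/well (HCT116), 3×10^3/well (SJSA-1, LNCaP), 5×10^3/well (MCF-7), treated ~24 h after plating with DMSO-stock compounds serially diluted in medium (final DMSO ≤0.1%). Ten or more concentrations over 1–100 µM, duplicates, ≥3 independent runs. Exposure 48 h (HCT116), 72 h (MCF-7), 96 h (SJSA-1, LNCaP). MTS 0.5 mg/mL added for 15–30 min, A490. IC50 from four-parameter variable-slope fit.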

[2] = test system: MCF7; experiment: Antiproliferative activity against human MCF7 cells harboring wild type p53 overexpressing MDM2/4 assessed as inhibition of cell growth incubated for 72 hrs by MTS assay; type: functional, cell-based; conditions: MCF7, 72 h; procedure, shortened: as §1
[3] = test system: SJSA-1; experiment: Antiproliferative activity against human SJSA-1 cells harboring wild type p53 overexpressing MDM2/4 assessed as inhibition of cell growth incubated for 96 hrs by MTS assay; type: functional, cell-based; conditions: SJSA-1, 96 h; procedure, shortened: as §1
[4] = test system: LNCaP; experiment: Antiproliferative activity against human LNCaP cells harboring wild type p53 overexpressing MDM2/4 assessed as inhibition of cell growth incubated for 96 hrs by MTS assay; type: functional, cell-based; procedure, shortened: as §1
[5] = test system: HEK-293T; experiment: Cytotoxicity against HEK293T cells assessed as reduction in cell viability at 15 uM incubated for 96 hrs by MTS assay relative to control; type: toxicity, cell-based; conditions: human
Procedure, shortened: (§2)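 Single-concentration MTS viability with DMSO vehicle control (final ≤0.1%) run in parallel. HEK293T: 3×10^3 cells/well, 15 µM for 96 h. HCT116 p53(-/-): 20 µM for 48 h. Compound added ~24 h after plating; MTS 0.5 mg/mL in fresh medium for 15–30 min, A490. Mean ± SD of three independent experiments, one-way ANOVA with Bonferroni test.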

[6] = Antiproliferative activity against human HCT116-p53-null cells assessed as reduction in cell viability at 20 uM incubated for 48 hrs by MTS assay; type: functional; procedure, shortened: as §2
[7] = test system: SJSA-1; experiment: Induction of apoptosis in human SJSA-1 cells assessed as viable cells at 15 uM incubated for 96 hrs by Annexin V-FITC/7-AAD staining based flow cytometric analysis (reference value: 99.2%); type: functional; conditions: read-out: Activity
[8] = test system: SJSA-1; experiment: Induction of apoptosis in human SJSA-1 cells assessed as viable cells at 22.5 uM incubated for 96 hrs by Annexin V-FITC/7-AAD staining based flow cytometric analysis (reference value: 99.2%); type: functional; conditions: read-out: Activity
[9] = test system: SJSA-1; experiment: Induction of apoptosis in human SJSA-1 cells assessed as early apoptotic cells at 22.5 uM incubated for 96 hrs by Annexin V-FITC/7-AAD staining based flow cytometric analysis (reference value: 0.3%); type: functional
[10] = test system: SJSA-1; experiment: Induction of apoptosis in human SJSA-1 cells assessed as late apoptotic cells at 22.5 uM incubated for 96 hrs by Annexin V-FITC/7-AAD staining based flow cytometric analysis (reference value: 0.6%); type: functional
[11] = test system: SJSA-1; experiment: Induction of cell death in human SJSA-1 cells assessed as reduction in cell growth at 1.5 times IC50 incubated for 96 hrs by bright field microscopic analysis; type: functional, cell-based
Procedure, shortened: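 Brightfield microscopy of SJSA-1 cell morphology after 96 h with DMSO vehicle or compound.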

[12] = test system: SJSA-1; experiment: Induction of cell cycle arrest in human SJSA-1 cells assessed as accumulation of cells at G0/G1 phase at 15 uM incubated for 96 hrs by RNaseA/PI staining based flow cytometry analysis (reference value: 57.09 %); type: functional
[13] = test system: SJSA-1; experiment: Induction of cell cycle arrest in human SJSA-1 cells assessed as accumulation of cells at S phase at 15 uM incubated for 96 hrs by RNaseA/PI staining based flow cytometry analysis (reference value: 25.88 %); type: functional
[14] = test system: SJSA-1; experiment: Induction of cell cycle arrest in human SJSA-1 cells assessed as accumulation of cells at G2/M phase at 15 uM incubated for 96 hrs by RNaseA/PI staining based flow cytometry analysis (reference value: 17.24 %); type: functional
[15] = test system: SJSA-1; experiment: Induction of cell cycle arrest in human SJSA-1 cells assessed as accumulation of cells at G0/G1 phase at 22.5 uM incubated for 96 hrs by RNaseA/PI staining based flow cytometry analysis (reference value: 57.09 %); type: functional
[16] = test system: SJSA-1; experiment: Induction of cell cycle arrest in human SJSA-1 cells assessed as accumulation of cells at S phase at 22.5 uM incubated for 96 hrs by RNaseA/PI staining based flow cytometry analysis (reference value: 25.88 %); type: functional
[17] = test system: SJSA-1; experiment: Induction of cell cycle arrest in human SJSA-1 cells assessed as accumulation of cells at G2/M phase at 22.5 uM incubated for 96 hrs by RNaseA/PI staining based flow cytometry analysis (reference value: 17.24 %); type: functional

SMILES: O=C(O)C1=NN(C2CCCCC2)C2(C(=O)Nc3cc(Cl)ccc32)C1c1cccc(Cl)c1F (configuration not stated)
IC50 [1]: > 100 µM

SMILES: O=C(NCCO)C1=NN(c2ccc(Cl)cc2)C2(C(=O)Nc3cc(Cl)ccc32)C1c1cccc(O)c1 (configuration not stated)
IC50 [1]: > 50 µM

SMILES: CCOC(=O)C1=NN(C2CCCCC2)C2(C(=O)Nc3cc(Cl)ccc32)C1c1cccc(Cl)c1 (configuration not stated)
IC50 [1]: 25.5 µM

SMILES: CCOC(=O)C1=NN(C2CCCCC2)C2(C(=O)Nc3cc(Cl)ccc32)C1c1cccc(Cl)c1F (configuration not stated)
IC50 [1]: 23.6 µM
IC50 [3]: 12.6 µM

SMILES: CCOC(=O)C1=NN(C(C)(C)C)C2(C(=O)Nc3cc(Cl)c(F)cc32)C1c1cccc(Cl)c1F (configuration not stated)
IC50 [1]: 35.1 µM

SMILES: CCOC(=O)C1=NN(C2CCCCC2)C2(C(=O)Nc3cc(Cl)ccc32)C1c1cccc(F)c1 (configuration not stated)
IC50 [1]: 27.5 µM
IC50 [4]: 13.1 µM

SMILES: CC(C)(C)N1N=C(C(=O)O)C(c2cccc(Cl)c2F)C12C(=O)Nc1cc(Cl)ccc12 (configuration not stated)
IC50 [1]: > 100 µM

SMILES: CC(C)(C)N1N=C(C(=O)NCCO)C(c2cccc(Cl)c2F)C12C(=O)Nc1cc(Cl)ccc12 (configuration not stated)
IC50 [1]: > 50 µM

SMILES: CCOC(=O)C1=NN(c2ccc(Cl)cc2)C2(C(=O)Nc3cc(Cl)ccc32)C1c1cccc(Cl)c1F (configuration not stated)
IC50 [1]: 18 µM
IC50 [3]: 15.6 µM
IC50 [4]: 10.7 µM
IC50 [2]: 15.6 µM
Activity [5]: 24%
Activity [6]: 13%
viability at 15 µM [7]: 98.6%
viability at 22.5 µM [8]: 92.7%
Activity [9]: 2.9%
Activity [10]: 4.3%
Activity [11]: Active
Activity [12]: 67.51%
Activity [13]: 21.48%
Activity [14]: 11.01%
Activity [15]: 82.19%
Activity [16]: 11.13%
Activity [17]: 6.67%

Continued by falling IC50 [1], values first:

IC50 [1]: 41.9 µM
SMILES: CCOC(=O)C1=NN(C(C)(C)C)C2(C(=O)Nc3cc(Cl)c(F)cc32)C1c1cccc(F)c1 (configuration not stated)

IC50 [1]: 39.1 µM
SMILES: CCOC(=O)C1=NN(C2CCCCC2)C2(C(=O)Nc3cc(Cl)ccc32)C1c1ccc(Cl)cc1 (configuration not stated)

IC50 [1]: 27.2 µM
IC50 [2]: 14.3 µM
SMILES: O=C(Nc1ccc(O)cc1)C1=NN(c2ccc(Cl)cc2)C2(C(=O)Nc3cc(Cl)ccc32)C1c1cccc(O)c1 (configuration not stated)

IC50 [1]: 27 µM
SMILES: O=C(NCCc1ccc(O)cc1)C1=NN(c2ccc(Cl)cc2)C2(C(=O)Nc3cc(Cl)ccc32)C1c1cccc(O)c1 (configuration not stated)
